# Compounds with a hit are over-represented: about 3.4% of the library has one in this group of screens.
# CHT PAM: allosterically activates the human high affinity choline transporter; Q9GZV3; CHT-expressing cells, membrane potential dye, choline EC20; stronger effect = higher value; LV-AA mutant CHT in HEK293 cells; B-score at 10 µM; 310,000 tested, 0.49% active;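 active means initial fluorescence not abnormally high and integrated response B-score, plate-corrected, over 3 SD above library mean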
# ANO1 activ: activators or potentiators of mouse TMEM16A chloride channel. Q8BHY3. HEK293 TMEM16A/YFP-H148Q/I152L, iodide quench fluorescence; stronger effect = lower value. B-score at 10 µM. 340,000 tested, 0.3% active. AID 623877;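 active means fluorescence-ratio B-score plate-corrected deviation score at least 3 library SD below zero, with starting fluorescence score within 5 deviations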;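 further: channel opened by trigger with iodide after compound preincubation; score built on the fluorescence ratio of max minus min over baseline; more negative score means more quench and so TMEM16A activation or potentiation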
# VIM-2 inhibitor: blocks Pseudomonas aeruginosa VIM-2 metallo-beta-lactamase; purified VIM-2, nitrocefin hydrolysis, epi-absorbance fluorescence; inhibition, % at 5.6 µM; 290,000 tested, 0.89% active; AID 1527;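 active means inhibition above the mean of all tested compounds plus 3 SD, cutoff set per screening run, cut at about 7.5% in these data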;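 further: red hydrolysis product quenches plate fluorescence so inhibitors raise well fluorescence; 0% = enzyme with DMSO and 100% = DMSO without enzyme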
# IMP-1 inh-1: blocks Pseudomonas aeruginosa IMP-1 metallo-beta-lactamase. purified IMP-1, nitrocefin hydrolysis, epi-absorbance fluorescence. inhibition, % at 5.6 µM. 290,000 tested, 0.45% active. AID 1556;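 active means inhibition above the mean plus 3 SD of all compounds in the same screening run, cut at about 4.5% in these data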;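 further: 0% = IMP-1 with DMSO and 100% = DMSO wells lacking enzyme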
#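 Test system: recombinant IMP-1 enzyme, purified / Medium: HEPES buffer pH 7.1 with ZnSO4 and Brij 35 / Doses: single dose, 5.6 µM / Times: 25 °C, 15 min preincubation, 25 min reaction / Detection: Epi-absorbance via hydrolysed-nitrocefin quenching of white-plate fluorescence, 480/530 nm, EDTA stop / Evaluation: percent inhibition from optical density relative to buffer-blank wells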
# ANO1 block: blocks the mouse calcium-activated chloride channel TMEM16A | Q8BHY3 | HEK293 TMEM16A/YFP iodide influx fluorescence, ionomycin | normalized B-score (activity score, 25-100; higher = stronger inhibition) at 10 µM | 310,000 tested, 1.2% active | AID 588511;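 active means ratio plate-corrected score three or more library SD toward inhibition, starting fluorescence score within five deviations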;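 further: score derived from kinetic fluorescence span divided by baseline fluorescence per well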
# CHT inh: human CHT choline transport inhibition; Q9GZV3; CHT-expressing cells, membrane potential dye, choline response; stronger effect = lower value; B-score at 10 µM; 310,000 tested, 0.86% active; AID 488975;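 active means B-score over 3 SD under the library average, and starting fluorescence ratio not unusually high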;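 further: choline stimulus applied at its EC90 after an EC20 pre-addition; B-score computed on integrated fluorescence ratio after choline addition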
# IMP-1 inh-2: blocks IMP-1 metallo-beta-lactamase in VIM-2 selectivity screen; shares compounds with VIM-2 inhibitor; purified IMP-1, nitrocefin hydrolysis, epi-absorbance fluorescence; inhibition, % at 5.6 µM; 1,300 tested, under 10 active; AID 1856; call rule not given here;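 further: 0% = enzyme with vehicle and 100% = vehicle without enzyme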
# VIM-2 FRET ctr: counter-screen for VIM-2 inhibitors: epi-absorbance artifacts via FRET | shares compounds with VIM-2 inhibitor | purified VIM-2, CCF2 FRET substrate hydrolysis | inhibition, % at 5.6 µM | 1,300 tested, 23% active | AID 1857;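 active means inhibition above the mean of all tested compounds plus 3 SD, cut at about 19% in these data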;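 further: 0% = VIM-2 plus DMSO and 100% = no enzyme wells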
# TEM-1 inh: selectivity counter-screen for VIM-2 inhibitors: E. coli TEM-1 inhibitors; inhibition, % at 5.6 µM; Purified TEM-1, nitrocefin hydrolysis, epi-absorbance fluorescence; AID 1866; 1,300 tested, 3% active; shares compounds with VIM-2 inhibitor;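 active means inhibition above that campaign's mean inhibition plus 3 SD, cut at about 0.46% in these data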;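 further: 0% = TEM-1 with DMSO and 100% = TEM-1 with 100 µM potassium clavulanate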
# Target sequence (P62593 whole entry, looked up): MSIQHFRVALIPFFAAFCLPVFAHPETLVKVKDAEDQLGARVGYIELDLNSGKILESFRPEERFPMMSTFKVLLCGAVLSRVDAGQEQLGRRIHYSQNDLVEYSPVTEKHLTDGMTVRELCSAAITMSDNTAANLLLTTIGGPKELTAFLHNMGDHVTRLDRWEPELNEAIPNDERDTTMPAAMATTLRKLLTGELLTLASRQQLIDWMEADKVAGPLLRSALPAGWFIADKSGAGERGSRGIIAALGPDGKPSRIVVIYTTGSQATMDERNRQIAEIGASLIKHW
# VIM-2 confirm 2: confirmation of P. aeruginosa VIM-2 metallo-beta-lactamase inhibitors | shares compounds with VIM-2 inhibitor | purified VIM-2, nitrocefin hydrolysis, epi-absorbance | inhibition, % at 5.6 µM | 1,300 tested, 96% active | AID 2187;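 active means inhibition of the VIM-2 beta-lactamase enzyme above about 11% from the earlier first-round screen, limit read from the data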;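 further: 0% = VIM-2 with DMSO and 100% = buffer wells without enzyme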
# An asterisk follows results filed as active; i = inactive; / = no result given.
SMILES,CHT PAM,ANO1 activ,VIM-2 inhibitor,IMP-1 inh-1,ANO1 block,CHT inh,IMP-1 inh-2,VIM-2 FRET ctr,TEM-1 inh,VIM-2 confirm 2
Cc1n[nH]c(=S)n1-c1cccc(Cl)c1,i,i,14*,-1,i,i,-3,36*,-7,23*
CCOc1ccccc1C(=O)Nc1ccc(S(=O)(=O)N2CCN(C)CC2)cc1,i,i,18*,-3,i,i,-1,5,-6,31*
COCCNC(=O)C(c1ccccc1)N(Cc1cccs1)C(=O)Cn1nnc2ccccc21 (stereo unspecified),i,i,2,3,i,i,/,/,/,/
O=C(c1ccc(Br)cc1)N1CCC(C(=O)N2CCN(Cc3ccccc3)CC2)CC1,i,i,-3,-3,i,i,/,/,/,/
COc1ccc2nc3cc(Cl)ccc3c(Nc3cc(CN4CCCC4)c(O)c(CN4CCCC4)c3)c2n1,i,/,21*,-6,i,i,-5,-12,-10,33*
CC(C)c1cc(CN2C(C)COCC2C)cc(C(C)C)c1O (stereo unspecified),/,i,/,/,/,/,/,/,/,/
COc1ccc(OC)c(S(=O)(=O)N2CCCC(C(=O)N3CCCCCC3)C2)c1 (stereo unspecified),i,i,-3,-2,i,i,/,/,/,/
CC(C)c1c(O)ccc2c1CC[C@H]1C(C)(C)CCC[C@]21C,/,i,/,/,/,/,/,/,/,/
CSc1ncccc1C(=O)Nc1cc(Cl)ccc1N1CCOCC1,/,i,/,/,/,/,/,/,/,/
COc1ccc(OC)c(NS(=O)(=O)c2ccc3c(c2)n(C)c(=O)n3C)c1,i,i,-3,-2,i,i,/,/,/,/
O=C(Nc1ccc(Cl)cc1F)C1CCN(S(=O)(=O)c2cccc3nonc23)CC1,i,i,-2,-1,i,i,/,/,/,/
Cc1ccc(C(C)C)c(OCCNCCc2ccccc2)c1,i,i,-1,1,i,i,/,/,/,/
Cc1c(CCOC(=O)c2cc([N+](=O)[O-])cc([N+](=O)[O-])c2)sc[n+]1CC(=O)c1ccc(Br)cc1,i,i,-3,0,i,i,/,/,/,/
CCOC(=O)c1cnc2c(C)c(Cl)ccc2c1NCCCN1CCOCC1,i,i,16*,0,i,i,0,1,-1,25*
COc1cc(C#N)ccc1OCC(=O)N1CCc2ccccc2C1,i,i,-2,-4,i,i,/,/,/,/
CCOC(=O)c1ccc(S(=O)(=O)N2CCN(CCc3ccncc3)CC2)cc1,/,i,/,/,/,/,/,/,/,/
Cc1ccc(/C=N/NC(=O)c2cc(-c3ccncc3)nc3ccccc23)o1,/,i,-3,0,/,/,/,/,/,/
Cc1ccc(NC(=S)NCCc2ccccc2)c(C)c1,i,i,-5,-2,i,i,/,/,/,/
Cc1c(OC(C)C(=O)NCc2ccncc2)ccc2c3c(c(=O)oc12)CCCC3 (stereo unspecified),i,i,51*,-2,i,-5*,-3,17,-11,62*
COc1cc(/C=C2\SC(=S)N(CCC(=O)N3CCN(C)CC3)C2=O)cc(OC)c1OC,i,i,15*,2,i,i,-2,1,-6,25*
CCCC(=O)N(c1ccc(OCC)cc1)S(=O)(=O)c1ccc2c3c(cccc13)C(=O)N2C,i,i,-2,-1,i,i,/,/,/,/
COc1ccc(C(C)NC(=O)c2ccccc2Cl)cc1OC (stereo unspecified),i,i,-4,-5,i,i,/,/,/,/
COc1ccccc1C(=O)Nc1nnc(SCC(=O)NCC2CCCO2)s1 (stereo unspecified),i,i,15*,0,i,i,-3,33*,-6,21*
Oc1ccc(Oc2ccc3c(C(F)(F)F)cc(C(F)(F)F)nc3n2)cc1,i,i,13*,-1,i,i,-3,-1,-6,28*
CN1CCN(C(=O)CSc2nc3c(c(=O)n(C)c(=O)n3C)n2C)CC1,i,i,76*,-2,i,i,-4,2,-7,79*
SMILES,CHT PAM,ANO1 activ,VIM-2 inhibitor,IMP-1 inh-1,ANO1 block,CHT inh,IMP-1 inh-2,VIM-2 FRET ctr,TEM-1 inh,VIM-2 confirm 2
CCC(C)[C@H](NC(=O)N1CC(=O)Nc2ccccc21)C(=O)N[C@H](Cc1c[nH]c2ccccc12)C(=O)O (stereo partly specified),i,i,5,-3,i,i,/,/,/,/
Fc1ccccc1-c1n[nH]c(=S)n1Cc1ccccc1,i,i,28*,-5,i,i,-4,50*,-8,34*
Cc1ccc(NC(=O)N2CCCC(c3nc(-c4ccc(F)cc4)no3)C2)cc1 (stereo unspecified),i,i,-1,-3,i,i,/,/,/,/
O=C(COc1cc(O)c2c(=O)c3ccccc3oc2c1)OCc1ccccc1,i,i,1,-2,i,i,/,/,/,/
CCOc1ccccc1NC(=O)Cn1c(=O)oc2ccccc21,i,i,-4,-3,i,i,/,/,/,/
CNc1nc(-c2cccs2)cc(C(F)(F)F)c1C#N,i,i,0,-2,i,i,/,/,/,/
Cc1c(OCC(=O)NCCCN2CCCC2=O)ccc2c3c(c(=O)oc12)CCCC3,i,i,12*,-2,i,i,0,9,-5,21*
COC(=O)CSc1nc(N)c(C#N)c(-c2ccc(O)cc2)c1C#N,i,i,18*,-1,i,i,-3,0,-7,36*
COc1cccc(-c2nnc3sc(-c4ccccn4)nn23)c1,i,i,15*,-3,i,i,-4,-2,-7,23*
O=C(c1ccco1)N1N=C(c2ccc(Cl)cc2)CC1c1ccco1 (stereo unspecified),i,i,35*,-3,i,i,-4,69*,-9,44*
Cc1nn(CCc2n[nH]c(=S)n2-c2cccc(Cl)c2)c(C)c1[N+](=O)[O-],i,i,17*,-6,i,i,-3,48*,-7,30*
Cc1oc2cc3oc(=O)c(CCC(=O)NCc4ccccn4)c(C)c3cc2c1C,i,i,0,-3,i,i,/,/,/,/
COc1ccc(CCn2c(=N)c(C(=O)NCCN3CCOCC3)cc3c(=O)n4cccc(C)c4nc32)cc1OC,i,i,19*,-3,i,i,-3,0,-6,27*
